Bioassay records as filed in PubChem.
S100A4 inh HTS – blocks human S100A4 binding to myosin IIA peptide; P26447; S100A4/TAMRA-MyoIIA peptide fluorescence polarization; inhibition, % at 10.7 µM; 0.14% of 360,000 active; AID 652163;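 active = mean inhibition of at least 70% across replicates, with every replicate also reaching that level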
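Test system – S100A4 monomer (human) · Compound – single-point compound testing · Schedule – 5 min incubation before reading · Probe or stimulus – TAMRA-labelled myosin IIA heavy-chain peptide probe, 5 nM · Benchmarks – neutral control DMSO, positive control TFP · Medium – Calcium-containing HEPES buffer, pH 7.2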
SR-BI DiI-HDL act – enhances SR-BI lipid uptake from DiI-HDL; activation, % at 12.5 µM; AID 504775; CHO ldlA[mSR-BI] cells, DiI-HDL uptake fluorescence, 3 h; 100 = double the neutral-control signal; 0.096% of 320,000 active;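 active = mean replicate activation of at least 60% and every replicate at or above 60%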
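Material – SR-BI-overexpressing, LDLR-lacking CHO cells · Medium – BSA-supplemented, HEPES-buffered Ham's F12, pH 7.4 · Doses – single concentration · Times – compound with DiI-HDL co-incubation, 3 h at 37 °C · Measured by – bottom-read fluorescence, 550/595 nm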
dFosB act – mouse delta FosB homodimer activation. P13346. purified delta FosB, TAMRA-CDK5 oligo fluorescence polarization; percent of positive-control signal above neutral wells. activation, % at 25 µM. 0.99% of 340,000 active. AID 493131;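 active = mean activation above about 17%, with every replicate also reaching it, limit read from the data, passing the limit was not always enough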
PvdQ acylase – P. aeruginosa PvdQ acylase inhibition | AID 488965 | inhibition, % at 10 µM | 0.063% of 340,000 active | purified PvdQ acylase, fluorescence plate reader; in the data active = inhibition above about 30%, passing the limit was not always enough
SR-BI DiI inh – inhibitors of mouse SR-BI mediated HDL lipid uptake | 0.96% of 320,000 active | ldlA[mSR-BI] CHO cells, DiI-HDL uptake fluorescence, 3 h | AID 488896 | inhibition, % at 12.5 µM;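 active = mean replicate inhibition of at least 70% and a set share of replicates each scoring 70 or more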
RAD54 branch – RAD54 (human) branch migration inhibition; Q92698; RAD54 Holliday junction branch migration, FAM/BHQ fluorescence; inhibition, % at 10.4 µM; 0.14% of 360,000 active;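 active = mean normalized replicate activity at least 40 and at least half of replicates scoring 40 or more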;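 note: inhibitors cause a drop in the FAM fluorescence signal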
Target sequence (Q92698 whole entry, looked up): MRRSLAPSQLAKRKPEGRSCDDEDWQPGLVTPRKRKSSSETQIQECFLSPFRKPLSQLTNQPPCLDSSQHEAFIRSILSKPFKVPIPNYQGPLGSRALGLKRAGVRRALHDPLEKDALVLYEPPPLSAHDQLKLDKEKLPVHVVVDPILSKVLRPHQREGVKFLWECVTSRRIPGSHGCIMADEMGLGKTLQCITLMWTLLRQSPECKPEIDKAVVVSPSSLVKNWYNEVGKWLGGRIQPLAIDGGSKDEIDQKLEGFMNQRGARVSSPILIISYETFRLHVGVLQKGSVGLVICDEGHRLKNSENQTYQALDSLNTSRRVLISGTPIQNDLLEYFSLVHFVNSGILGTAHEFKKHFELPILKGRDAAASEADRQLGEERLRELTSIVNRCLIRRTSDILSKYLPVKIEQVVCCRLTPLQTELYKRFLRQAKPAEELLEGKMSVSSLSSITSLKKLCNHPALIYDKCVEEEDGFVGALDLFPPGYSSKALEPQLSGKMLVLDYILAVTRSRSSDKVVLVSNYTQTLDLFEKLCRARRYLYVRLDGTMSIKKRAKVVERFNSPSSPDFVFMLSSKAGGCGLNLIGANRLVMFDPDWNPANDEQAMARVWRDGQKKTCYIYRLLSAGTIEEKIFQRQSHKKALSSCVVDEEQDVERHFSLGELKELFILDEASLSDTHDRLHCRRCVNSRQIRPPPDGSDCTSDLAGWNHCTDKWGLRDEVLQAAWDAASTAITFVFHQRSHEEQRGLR
Numbers stand for hits; – = inactive; ? = inconclusive; · = no result given. This is a sample that favours compounds with a hit; in the whole collection about 1.6% have one here.

SMILES | S100A4 inh HTS | SR-BI DiI-HDL act | dFosB act | PvdQ acylase | SR-BI DiI inh | RAD54 branch
N#Cc1c(NC(=O)CN2CCN(C(=O)c3ccco3)CC2)sc2c1CCCCC2 | – | – | – | – | 83 | –
CCN(CC)c1ccc(NC(=O)c2ccc3c(c2)c(C)c(C)n3C)cc1 | – | – | – | – | 90.0 | ·
Cc1ccc(-c2ccc([C@H]3[C@H](CO)N4CCCCN(C(=O)Nc5cccc(F)c5)C[C@@H]34)cc2)cc1 | · | · | · | · | · | –
CCC1=NN(C(=O)c2cccc([N+](=O)[O-])c2)C(O)(c2ccc(C)cc2)C1 (centres undefined) | – | – | – | – | 76.0 | –
N#C[C@H]1[C@H](c2ccccc2-c2ccccc2F)[C@@H](CO)N1C(=O)C1CC1 | – | · | · | · | · | ·
COc1cccc(NC(=O)c2cc(-c3cccnc3)nc3c(Cl)cccc23)c1 | · | – | – | – | 82.3 | –
Nc1ccc(C(=O)Nc2ccccc2C(=O)O)cc1 | · | 85 | – | – | – | ·
COc1cccc(-c2ccc3n(c2=O)C[C@@H]2[C@@H](CO)[C@H](C(=O)N4CCOCC4)N[C@H]32)c1 | – | · | · | · | · | –
COc1cc(NC(=O)c2ccccc2F)ccc1NC(=O)c1cc2ccccc2o1 | – | – | ? | – | 87 | –
Cc1c(OCC(=O)NC2CC(C)(C)NC(C)(C)C2)ccc2c3c(c(=O)oc12)CCC3 | – | – | – | – | – | –
C[C@H](CO)N1C[C@H](C)[C@H](CN(C)C(=O)c2ccccc2F)Oc2ncc(C#Cc3ccccc3)cc2C1=O | – | · | · | · | · | –
O=C(COc1ccc(/C=N/NC(=O)c2cc3ccccc3o2)cc1Cl)Nc1ccccc1 | · | – | – | – | 74.5 | –
COc1ccc(-c2csc(NC(=S)NC(=O)/C=C/c3ccco3)n2)cc1OC | – | – | – | – | 76 | ·
Cn1cccc1C(C#N)c1cccc(F)c1C#N (centres undefined) | – | – | – | 60 | – | ·
COc1ccc2nc3cc(Cl)ccc3c(Nc3cc(C(C)C)c(O)cc3C)c2c1 | – | – | 89 | – | – | –
CCN1/C(=C/c2ccc3cc(C)ccc3[n+]2CC)Sc2ccccc21 | – | – | 52.4 | – | – | ·
COc1cc(NC(=O)c2ccc(Cl)cc2Cl)ccc1NC(=O)c1cccs1 | – | – | – | – | 73 | –
COc1ccc(NC(=O)CN(C)C(=O)c2cccc(S(=O)(=O)N3CCCc4ccccc43)c2)cc1 | – | – | – | – | – | –
COc1cccc(OC)c1C(=O)N1CCN(Cc2ccccc2C)CC1 | · | 67.1 | – | – | – | –
O=[N+]([O-])c1ccc2c(c1)Cc1cc(F)ccc1-2 | – | – | – | 87.3 | – | –
COc1ccc(NC(=O)C(=O)c2cn(CC(=O)N3CCCC3)c3ccccc23)c(OC)c1 | – | – | – | – | 72 | –
COc1ccc(C)cc1NS(=O)(=O)c1ccc2c(c1)N(C)CCO2 | 84 | – | – | – | – | –
COc1cc(C(=O)N=c2sc3c(C)ccc(OC)c3n2C)cc(OC)c1OC | – | – | – | – | 78 | ·
COc1ccc(/C=C/C(=O)NC(=S)Nc2cc3oc4ccccc4c3cc2OC)cc1 | – | – | – | – | – | ·
O=C(Nc1cc(Cl)cc(Cl)c1)c1cnn2cccnc12 | · | – | – | – | – | ·
SMILES | S100A4 inh HTS | SR-BI DiI-HDL act | dFosB act | PvdQ acylase | SR-BI DiI inh | RAD54 branch
O=C(C[C@@H]1C=C[C@@H](NC(=O)Nc2cc(F)ccc2F)[C@H](CO)O1)Nc1ccccc1 | – | · | · | · | · | –
C[C@H]1CN([C@@H](C)CO)S(=O)(=O)c2ccc(C#Cc3cccc(F)c3)cc2O[C@H]1CN(C)S(=O)(=O)c1ccccc1F | – | · | · | · | · | –
C[C@@H]1CN([C@@H](C)CO)C(=O)c2cccc(NC(=O)c3ccncc3)c2O[C@H]1CN(C)S(=O)(=O)c1ccccc1 | – | · | · | · | · | –
COc1cc2cc(C(=O)Nc3ccc4c(c3)OCCO4)[nH]c2cc1OC | – | – | – | – | ? | –
CCc1ccc(CNC(=O)C(=O)NCCc2ccc(OC)c(OC)c2)cc1 | · | – | – | – | – | –
CCCCCCCOC(=O)C[N+](C)(C)CCOC1CC2CCC1(C)C2(C)C (centres undefined) | – | 69 | – | – | – | ·
COc1ccccc1CNC(=O)C[C@@H]1C[C@@H]2c3cc(NS(=O)(=O)c4ccc(F)cc4)ccc3O[C@@H]2[C@H](CO)O1 | – | · | · | · | · | –
Cc1ccc(C)c(-c2cc(C(=O)NC3CC3)c3ccccc3n2)c1 | – | – | – | – | – | –
Cc1occc1C(=O)Nc1ccc([N+](=O)[O-])cc1Br | – | – | – | – | – | –
COc1ccc(OC)c(C2=NOC(C(=O)N3CCN(c4ccccc4)CC3)C2)c1 (centres undefined) | – | – | – | – | 70.5 | –
CCN1/C(=C/C=C/c2sc3ccccc3[n+]2CC)Sc2ccccc21 | · | 722.3 | ? | – | – | ?
COc1cc(NC(=O)c2ccccc2Cl)ccc1NC(=O)c1ccco1 | · | – | – | – | 81 | –
NC(=S)N/N=C/c1ccc(-c2cc(Cl)cc(Cl)c2)o1 | · | – | – | – | 77.9 | –
COc1ccc(C(=O)N/N=C/c2c[nH]c3ccccc23)cc1 | – | – | – | – | – | –
CCS(=O)(=O)Nc1ccc2c(c1)C(=O)N(C)[C@@H]1CC[C@H](CC(=O)N3CCN(C)CC3)O[C@H]1CO2 | – | · | · | · | · | –
N#Cc1ccc(-c2cccnc2)nc1SCC(=O)Nc1sc2c(c1C#N)CCC2 | – | – | – | – | 76.1 | –
CO[C@H]1CN(C)C(=O)c2ccc(NS(C)(=O)=O)cc2OC[C@H](C)N(C(=O)C2CCCC2)C[C@H]1C | – | · | · | · | · | –
NC(=O)c1c(NC(=O)c2cccnc2)sc2c1CCCC2 | – | – | – | – | – | ·
COc1ccccc1NC(=O)CN1CCN(C(=O)c2ccco2)CC1 | · | – | – | – | – | –
Cc1ccc(N2CC(=O)N(NC(=O)Nc3ccc(Cl)c(Cl)c3)CC2=O)cc1 | – | – | ? | – | – | ·
CCC1=NN(C(=O)c2ccc(Br)cc2)C(O)(c2ccccc2)C1 (centres undefined) | – | – | – | – | 79.5 | ·
Cc1ccc(C(C)C)c(OCc2ccc(C(=O)N/N=C/c3cccc(O)c3O)cc2)c1 | – | – | – | – | 136 | ·
COc1ccc2nc3cc([N+](=O)[O-])ccc3c(NNc3ccc([N+](=O)[O-])cc3)c2c1 | – | – | – | – | 121 | ·
CCC1CCc2c(sc(NC(=O)c3cccnc3)c2C(N)=O)C1 (centres undefined) | – | – | – | – | 77 | –
COc1cccc(C(=O)Oc2c(Br)cc(Br)cc2/C=N/NC(=O)c2cc(C)[nH]n2)c1 | – | – | – | – | 103 | ·
COc1ccc(C2c3[nH]c4ccccc4c3C[C@H]3C(=O)N(C4CCN(Cc5ccccc5)CC4)CC(=O)N23)cc1OC (some centres undefined) | – | – | – | – | – | –
CC(C)NC(=O)N(C)C[C@@H]1Oc2ccc(NS(=O)(=O)c3ccc(F)cc3)cc2CC(=O)N([C@H](C)CO)C[C@H]1C | – | · | · | · | · | –
CCOC(=O)c1sc(NC(=O)c2cccc(S(=O)(=O)N3CCc4ccccc43)c2)c(C#N)c1C | – | – | – | – | 76 | –
